# SENP8 block-1 – inhibitors of human SENP8 protease; Q96LD8; recombinant SENP8, Nedd8 substrate fluorescence; inhibition, % at 20 µM; 360,000 tested, 0.64% active; AID 602440; in the data active = inhibition mostly above about 40%, no sharp cut-off; inactive = mostly below about 27%
# Target sequence (Q96LD8 whole entry, looked up): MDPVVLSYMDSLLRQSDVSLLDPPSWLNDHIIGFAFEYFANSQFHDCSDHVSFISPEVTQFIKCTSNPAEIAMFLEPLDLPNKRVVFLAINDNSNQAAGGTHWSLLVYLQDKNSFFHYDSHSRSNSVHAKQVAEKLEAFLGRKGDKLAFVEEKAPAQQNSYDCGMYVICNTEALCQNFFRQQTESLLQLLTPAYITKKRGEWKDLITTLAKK
# SENP7 inh – inhibitors of human SENP7 protease. Q9BQF6. recombinant SENP7, Z-RLRGG-aminoluciferin luminescence, 40 min. inhibition, % at 5 µM. 330,000 tested, 1.5% active;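 active = inhibition above about 50% at the single test dose, limit read from the data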
# Target sequence (Q9BQF6 706-1050 limits assumed): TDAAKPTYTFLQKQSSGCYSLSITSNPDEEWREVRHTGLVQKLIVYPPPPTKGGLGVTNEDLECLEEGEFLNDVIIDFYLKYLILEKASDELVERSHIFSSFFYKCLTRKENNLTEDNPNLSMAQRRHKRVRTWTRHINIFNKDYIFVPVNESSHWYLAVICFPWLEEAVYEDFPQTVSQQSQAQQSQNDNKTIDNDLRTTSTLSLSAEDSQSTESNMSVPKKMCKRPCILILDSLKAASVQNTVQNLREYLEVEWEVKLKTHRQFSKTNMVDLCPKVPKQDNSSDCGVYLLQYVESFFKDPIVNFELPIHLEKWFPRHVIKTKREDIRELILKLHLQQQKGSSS
# UBC13 inh – inhibitors of human UBC13 polyubiquitin chain formation | P61088 | TR-FRET | inhibition, % at 20 µM | 330,000 tested, 0.47% active | AID 485273; in the data active = inhibition above about 45%, passing the limit was not always enough; inconclusive = no clear call, values can overlap the other calls
# SENP6 inh – SENP6 protease inhibition | Q9GZR1 | Recombinant SENP6 catalytic domain, aminoluciferin luminescence | inhibition, % at 10 µM | 330,000 tested, 1.8% active | AID 2599;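 active = inhibition above about 50% at the single tested dose, limit read from the data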
# SENP8 block-2 – inhibitors of human SENP8 protease. Q96LD8. purified SENP8, Z-RLRGG-aminoluciferin cleavage, luminescence. inhibition, % at 10 µM. 330,000 tested, 1.2% active. AID 2540; in the data active = inhibition above about 50%
# Apaf-1 inh – blocks human Apaf-1 apoptosome activity; O14727; reconstituted apoptosome caspase-3 activity, DEVD-Rh110 fluorescence; inhibition, % at 20 µM; 330,000 tested, 0.71% active; AID 489030; active = inhibition of at least 40% at 20 µM
#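 Assay system: Apoptosome proteins | Medium: pH 7.5 Hepes buffer with CHAPS, BSA, DTT | Also added: Cytochrome c and DEVD-Rh110 substrate | Times: 30 min plus 50 min, RT | Detection: Rhodamine 110 fluorescence at Ex 480/Em 540 nm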
# Casp3 UBC13 ctr – caspase-3 inhibition (UBC13 counter-screen). shares compounds with UBC13 inh. Recombinant caspase-3, Caspase-Glo 3/7 luminescence, 60 min. inhibition, % at 20 µM. 1,400 tested, 4% active;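 active = mean inhibition across replicates above about 26%, limit read from the data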
# UBC13 confirm – confirmation of human UBC13 polyubiquitin inhibitors; AID 488859; inhibition, % at 10 µM; 1,400 tested, 68% active; UBC13 polyubiquitination, TR-FRET, biochemical; shares compounds with UBC13 inh; in the data active = inhibition above about 45%; inconclusive = no clear call, values can overlap the other calls
# A number is an active result; n = inactive; u = inconclusive; x = no result given. Rows were chosen to be rich in hits. Some 3% of all compounds tested hit in one or more screens of this group.
SMILES,SENP8 block-1,SENP7 inh,UBC13 inh,SENP6 inh,SENP8 block-2,Apaf-1 inh,Casp3 UBC13 ctr,UBC13 confirm
NC(=S)Nc1nc2ccccc2[nH]c1=O,x,n,59.8,n,n,n,n,63.6
COC(=O)c1ccc(CNC(=O)COC(=O)c2cc(Cl)ccc2O)cc1,n,n,52,n,n,n,n,n
O=c1[nH]c(S)nc2sc3c(c12)CCCC3,n,n,u,n,n,n,x,x
Cc1ccc2c(c1)[nH]c1c(=O)n(Cc3ccco3)cnc12,n,n,n,n,n,n,x,x
CCCS(=O)(=O)NC(=O)C1(C)CCCN(C(=O)c2cncc(Br)c2)C1 (centres undefined),n,x,x,x,x,x,x,x
Cc1nn2c(nc(N3CCOCC3)c3ccccc32)c1C=C(C#N)C#N,n,n,47.2,n,n,n,n,45.7
NS(=O)(=O)c1ccc(CNC(=S)NC2CCCC2)cc1,n,n,n,n,n,n,x,x
CCCCn1c(=O)[nH]c(=O)c2c1nc(-c1ccc(C#N)cc1)n2C1CCCC1,n,n,78,n,n,n,n,68
CC1(C)Cc2c(sc(NC(=O)COc3ccc(Cl)cc3Cl)c2C(N)=O)C(C)(C)N1,n,n,74,n,n,n,n,109
Cc1ccc(Nc2nnc(-c3ccccc3N)o2)cc1C,n,62.6,46.0,n,n,n,39.0,n
Cc1cccc(NC(=O)c2nc[nH]c2C(=O)NCCCCNC(=O)c2[nH]cnc2C(=O)Nc2cccc(C)c2)c1,n,n,n,n,n,n,x,x
O=C(O)c1cccc(NS(=O)(=O)c2ccc3c(c2)C(=O)c2ccccc2C3=O)c1,n,n,n,n,n,n,x,x
CCN(Cc1ccccc1)C(=O)c1nn(-c2ccc(OC)cc2)c(=O)c2c1c1ccccc1n2C,n,n,45,n,n,n,n,u
CCCCNc1cc(C)nc(NCc2ccccc2)n1,n,n,48.5,n,n,n,n,55.9
COc1ccc(Br)cc1C1=CC(=O)C[C@H](c2ccc(F)cc2)C1,n,x,x,x,x,x,x,x
Cc1ccc(S(=O)(=O)NN2Cc3ccccc3C2=N)cc1,n,n,n,n,n,n,x,x
Cc1ccc(NC(=O)CN(C)C(=O)c2ccccc2OCc2c(C)noc2C)cc1,n,n,n,n,n,n,x,x
O=C1C(Nc2ccccc2)=C(NS(=O)(=O)c2ccccc2)C(=O)c2ccccc21,n,n,n,n,n,n,x,x
COc1cc2ncc(S(=O)(=O)c3ccccc3)c(N3CCCC(C)C3)c2cc1OC (centres undefined),n,n,u,n,n,n,x,x
CC[C@H](C)[C@@H](C(=O)NCCCCCCCCCCC(=O)N1CCNCC1)n1cc(CCCCN=C(N)N)nn1,n,n,49,n,n,n,n,n
COCCNc1nc2c(-c3cccc(C(F)(F)F)c3)nnn2c2ccccc12,n,n,46.9,n,n,n,n,u
Cc1ccccc1NC(=O)COC(=O)CNC(=O)c1sc2ccccc2c1Cl,n,n,n,n,n,n,x,x
O=C(O)CSc1c2c(nc3cc(C(=O)Nc4cccc(C(F)(F)F)c4)ccc13)CCC2,n,n,n,n,n,n,x,x
CC1=NN(c2ccccc2)C(=O)/C1=C\C=C1\N(C)c2ccccc2C1(C)C,n,n,n,n,n,n,x,x
COc1ccc(/C=C/C(=O)Nc2c(C)nn(C)c2C)cc1COc1ccc(Cl)cc1Br,n,n,60,n,n,n,n,63
SMILES,SENP8 block-1,SENP7 inh,UBC13 inh,SENP6 inh,SENP8 block-2,Apaf-1 inh,Casp3 UBC13 ctr,UBC13 confirm
CC1CCN(c2c(NCc3ccc(C(=O)N4CCN(C5CCCCC5)CC4)cc3)c(=O)c2=O)CC1,n,n,69,n,n,n,n,58
CN(C)CCOc1ccc(-c2c(-c3ccccc3)sc3ccccc23)cc1,n,n,82,n,n,77,n,90
CCOC(=O)c1nn(-c2ccccc2)c(=O)cc1OCC(=O)Nc1ccccc1OCC,n,n,56.7,n,n,n,n,u
O=C(COc1coc(CN2CCc3ccccc32)cc1=O)Nc1ccc([N+](=O)[O-])cc1,n,n,n,n,n,n,x,x
Cc1cccc2c1-c1sc(C(=O)NCCCN3CCC(C)CC3)cc1CO2,n,n,53,n,n,n,n,86
CC(C)OCCCNc1nc2c(-c3ccccc3)nnn2c2ccccc12,x,n,46.5,n,n,n,n,n
O=C(/C=C/c1ccccc1)c1ccccn1,n,n,n,n,n,n,x,x
Cc1ccc(-n2nc3c(N4CCC(C(=O)NCc5ccccc5C)CC4)nnc(C)c3c2C)cc1,n,n,n,n,n,n,x,x
CC(C)(C)c1ccc(Oc2coc3cc(OCC(=O)O)ccc3c2=O)cc1,n,n,n,n,n,n,x,x
COc1cccc2sc(N(CCCN(C)C)C(=O)c3sc4ccccc4c3Cl)nc12,n,n,45.4,n,n,n,n,68.7
Cc1ccc(C(=O)CSc2nnc(CNc3ccc(F)cc3)o2)cc1,n,n,n,n,n,n,x,x
CCCCn1c(N)c(N(CC(C)C)C(=O)Cc2ccc(S(=O)(=O)N3CCOCC3)s2)c(=O)[nH]c1=O,n,x,x,x,x,x,x,x
O=C(CCNC(=O)Cn1ccc2ccccc2c1=O)NCCN1CCN(c2ccccc2F)CC1,n,n,91,n,n,n,n,101
O=C(/C=C/c1cccc(F)c1)c1ccc(N2CCOCC2)cc1,n,n,n,n,n,n,x,x
CN(CC(=O)Nc1cc(C(F)(F)F)ccc1-n1cncn1)Cc1ccccc1N1CCOCC1,n,x,x,x,x,x,x,x
CN(CC(=O)Nc1ccccc1F)S(=O)(=O)c1ccc2c(c1)n(C)c(=O)c(=O)n2C,n,n,n,n,n,n,x,x
C#CCOCCOCCOCCNc1nc(N2CCN(C(=O)[C@H]([C@@H](C)CC)n3cc([C@@H](N)CC(C)C)nn3)CC2)nc(N2CCN(C(=O)[C@H](Cc3ccc(O)cc3)n3cc([C@@H](N)C(C)CC)nn3)CC2)n1 (some centres undefined),n,n,56.6,n,n,n,n,51.2
COc1ccccc1NC(=O)Nc1nc(C(C)(C)C)cs1,n,n,53.2,n,n,n,n,54.8
C#CCOCCOCCOCCNc1nc(N2CCN(C(=O)[C@H](Cc3ccc(O)cc3)n3cc([C@@H](N)C(C)CC)nn3)CC2)nc(N2CCN(C(=O)[C@H](CCCCN)n3cc([C@@H](N)CC(C)C)nn3)CC2)n1 (some centres undefined),x,n,58.5,n,n,n,n,50.3

# Screening data deposited in PubChem by Sanford-Burnham Center for Chemical Genomics.
